Experimental data published in ChEMBL document CHEMBL2176911 (J Med Chem, 2012).
Activity calls are given as the source filed them. No cut-off for these calls is given here.

Legend:
[1] = biological target: Dual specificity protein kinase CLK1 (Mus musculus) (UniProt P22518); assay: Inhibition of mouse recombinant GST-tagged CLK1 expressed in Escherichia coli using GRSRSRSRSRSR as substrate and [gamma33P]ATP at 10 uM after 30 mins by scintillation counting
In short: (§1)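 Radiometric kinase assay with the RS peptide as substrate and 15 μM [γ-33P]ATP.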

[2] = biological target: T1, Dual specificity tyrosine-phosphorylation-regulated kinase 2 (Homo sapiens) (UniProt Q92630); assay: Inhibition of human recombinant GST-tagged DYRK2 expressed in Escherichia coli using GRSRSRSRSRSR as substrate and [gamma33P]ATP at 10 uM after 30 mins by scintillation counting
T1 sequence (whole entry): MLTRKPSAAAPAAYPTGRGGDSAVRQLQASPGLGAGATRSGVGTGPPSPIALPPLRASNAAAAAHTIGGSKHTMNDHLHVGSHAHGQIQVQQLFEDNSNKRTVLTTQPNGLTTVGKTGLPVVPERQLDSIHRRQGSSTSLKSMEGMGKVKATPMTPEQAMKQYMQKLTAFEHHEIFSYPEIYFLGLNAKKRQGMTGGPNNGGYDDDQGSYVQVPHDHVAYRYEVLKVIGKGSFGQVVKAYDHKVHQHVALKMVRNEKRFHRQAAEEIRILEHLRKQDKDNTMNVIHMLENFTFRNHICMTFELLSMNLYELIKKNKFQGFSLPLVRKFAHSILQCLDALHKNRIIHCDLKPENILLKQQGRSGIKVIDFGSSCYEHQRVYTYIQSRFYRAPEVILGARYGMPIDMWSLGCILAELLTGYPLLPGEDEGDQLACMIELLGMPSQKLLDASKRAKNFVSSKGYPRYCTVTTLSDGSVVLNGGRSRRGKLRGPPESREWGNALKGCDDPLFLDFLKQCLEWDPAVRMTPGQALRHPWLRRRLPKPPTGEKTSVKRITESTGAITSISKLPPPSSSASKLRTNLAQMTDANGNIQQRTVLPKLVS

[3] = biological target: Dual specificity protein kinase CLK3 (Mus musculus) (UniProt O35492); assay: Inhibition of mouse recombinant GST-tagged CLK3 expressed in Escherichia coli using GRSRSRSRSRSR as substrate and [gamma33P]ATP at 10 uM after 30 mins by scintillation counting; in short: as §1
[4] = biological target: Dual specificity tyrosine-phosphorylation-regulated kinase 1A (Homo sapiens) (UniProt Q13627); assay: Inhibition of human recombinant GST-tagged DYRK1A expressed in Escherichia coli using GRSRSRSRSRSR as substrate and [gamma33P]ATP at 15 uM after 30 mins by scintillation counting
[5] = biological target: T2, Dual specificity tyrosine-phosphorylation-regulated kinase 1A (Rattus norvegicus, UniProt Q63470); assay: Inhibition of rat DYRK1A isolated from brain using KKISGRLSPIMTEQ as substrate and [gamma33P]ATP after 30 mins by scintillation counting
[6] = Inhibition of starfish CDK1/cyclin B using histone H1 as substrate and [gamma33P]ATP after 30 mins by scintillation counting; parameters: species or system Asteroidea
In short: (§2)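 Panel of purified kinases (recombinant from several species plus native enzymes), each assayed radiometrically over a range of inhibitor concentrations; IC50 in μM calculated from the dose-response curves.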

[7] = biological target: Dual specificity protein kinase CLK3 (Mus musculus, UniProt O35492); assay: Inhibition of mouse recombinant GST-tagged CLK3 expressed in Escherichia coli using GRSRSRSRSRSR as substrate and [gamma33P]ATP after 30 mins by scintillation counting; in short: as §2
[8] = biological target: Glycogen synthase kinase-3 (Sus scrofa, UniProt B2LUN4+I6LNT8); assay: Inhibition of pig GSK3alpha/beta isolated from brain using YRRAAVPPSPSLSRHSSPHQ-phosphoS-EDEEE as substrate and [gamma33P]ATP after 30 mins by scintillation counting; in short: as §2
[9] = biological target: T1, Dual specificity tyrosine-phosphorylation-regulated kinase 2 (Homo sapiens); assay: Binding affinity to DYRK2
[10] = biological target: Dual specificity protein kinase CLK4 (Mus musculus, UniProt O35493); assay: Inhibition of mouse recombinant GST-tagged CLK4 expressed in Escherichia coli using GRSRSRSRSRSR as substrate and [gamma33P]ATP after 30 mins by scintillation counting
[11] = biological target: Glycogen synthase kinase-3 alpha (Homo sapiens, UniProt P49840); assay: Inhibition of human recombinant GSK3alpha expressed in insect cells using YRRAAVPPSPSLSRHSSPHQ-phosphoS-EDEEE as substrate and [gamma33P]ATP after 30 mins by scintillation counting
[12] = biological target: Serine/threonine-protein kinase pim-1 (Homo sapiens, UniProt P11309); assay: Inhibition of human recombinant PIM1 expressed in Escherichia coli using histone H1 as substrate and [gamma33P]ATP after 30 mins by scintillation counting
CDK9/cyclin T1 = CDK9/cyclin T1 (Homo sapiens, UniProt P50750); assay: Inhibition of human recombinant CDK9/cyclin T expressed in insect cell using YSPTSPSYSPTSPSYSPTSPSKKKK as substrate and [gamma33P]ATP after 30 mins by scintillation counting; in short: as §2
[13] = biological target: Dual specificity tyrosine-phosphorylation-regulated kinase 2 (Homo sapiens, UniProt Q92630); assay: Inhibition of human recombinant GST-tagged DYRK2 expressed in Escherichia coli using GRSRSRSRSRSR as substrate and [gamma33P]ATP after 30 mins by scintillation counting
[14] = biological target: Dual specificity protein kinase CLK1 (Homo sapiens) (UniProt P49759); assay: Binding affinity to CLK1
[15] = biological target: T3, Dual specificity tyrosine-phosphorylation-regulated kinase 4 (Homo sapiens, UniProt Q9NR20); assay: Inhibition of human recombinant GST-tagged DYRK4 expressed in Escherichia coli using GRSRSRSRSRSR as substrate and [gamma33P]ATP after 30 mins by scintillation counting
T3 sequence (Q9NR20 whole entry): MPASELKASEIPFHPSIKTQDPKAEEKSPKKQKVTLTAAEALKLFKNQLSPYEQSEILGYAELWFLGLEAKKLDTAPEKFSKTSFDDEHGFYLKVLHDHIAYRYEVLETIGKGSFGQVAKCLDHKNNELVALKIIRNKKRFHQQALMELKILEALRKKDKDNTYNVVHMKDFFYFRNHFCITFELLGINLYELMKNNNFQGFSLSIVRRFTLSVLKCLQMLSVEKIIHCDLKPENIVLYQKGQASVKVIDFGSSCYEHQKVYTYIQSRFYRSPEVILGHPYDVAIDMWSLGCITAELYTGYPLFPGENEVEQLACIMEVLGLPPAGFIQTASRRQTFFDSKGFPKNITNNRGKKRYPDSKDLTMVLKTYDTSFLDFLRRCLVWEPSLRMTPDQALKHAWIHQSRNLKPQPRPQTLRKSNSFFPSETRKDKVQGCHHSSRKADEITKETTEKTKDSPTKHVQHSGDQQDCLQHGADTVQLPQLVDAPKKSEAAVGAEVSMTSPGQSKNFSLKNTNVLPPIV

[16] = biological target: Mitogen-activated protein kinase 1 (Rattus norvegicus, UniProt P63086); assay: Inhibition of rat recombinant ERK2 using Ets1 as substrate and [gamma33P]ATP as substrate after 30 mins by scintillation counting; in short: as §2
[17] = biological target: Glycogen synthase kinase-3 beta (Homo sapiens, UniProt P49841); assay: Inhibition of human recombinant GSK3beta expressed in insect cells using YRRAAVPPSPSLSRHSSPHQ-phosphoS-EDEEE as substrate and [gamma33P]ATP after 30 mins by scintillation counting
[18] = biological target: Dual specificity tyrosine-phosphorylation-regulated kinase 3 (Homo sapiens, UniProt O43781); assay: Inhibition of human recombinant GST-tagged DYRK3 expressed in Escherichia coli using GRSRSRSRSRSR as substrate and [gamma33P]ATP after 30 mins by scintillation counting
[19] = biological target: Casein kinase II (Homo sapiens) (UniProt P67870+P68400+P19784); assay: Inhibition of human recombinant CK2 using RRREDEESDDEE as substrate and [gamma33P]ATP at 10 uM after 30 mins by scintillation counting; type: protein-complex assay
[20] = biological target: Dual specificity protein kinase CLK2 (Mus musculus, UniProt O35491); assay: Inhibition of mouse recombinant GST-tagged CLK2 expressed in Escherichia coli using GRSRSRSRSRSR as substrate and [gamma33P]ATP after 30 mins by scintillation counting; in short: as §2
[21] = biological target: T2, Dual specificity tyrosine-phosphorylation-regulated kinase 1A; assay: Inhibition of rat recombinant C-terminal truncated GST-tagged DYRK1A expressed in Escherichia coli using GRSRSRSRSRSR as substrate and [gamma33P]ATP after 30 mins by scintillation counting
Plasmodium falciparum = assay: Inhibition of Plasmodium falciparum recombinant GSK3 expressed in Escherichia coli using YRRAAVPPSPSLSRHSSPHQ-phosphoS-EDEEE as substrate and [gamma33P]ATP at 10 uM after 30 mins by scintillation counting
[22] = biological target: Cyclin-dependent kinase 7/ cyclin H (Homo sapiens, UniProt P50613); assay: Inhibition of human recombinant CDK7/cyclin H expressed in insect cell using YSPTSPSYSPTSPSYSPTSPSKKKK as substrate and [gamma33P]ATP after 30 mins by scintillation counting; in short: as §2
Leishmania major = assay: Inhibition of Leishmania major recombinant CK1 expressed in Escherichia coli using RRKHAAIGpSAYSITA as substrate and [gamma33P]ATP at 10 uM after 30 mins by scintillation counting
[23] = Inhibition of pig […] isolated from brain using RRKHAAIGpSAYSITA as substrate and [gamma33P]ATP after 30 mins by scintillation couting; parameters: species or system Sus scrofa; in short: as §2
[24] = biological target: Dual specificity protein kinase CLK4 (Homo sapiens, UniProt Q9HAZ1); assay: Binding affinity to CLK4
[25] = biological target: Dual specificity protein kinase CLK1 (Mus musculus, UniProt P22518); assay: Inhibition of mouse recombinant GST-tagged CLK1 expressed in Escherichia coli using GRSRSRSRSRSR as substrate and [gamma33P]ATP after 30 mins by scintillation counting; in short: as §2
[26] = biological target: Cyclin-dependent kinase 2/cyclin A (Homo sapiens, UniProt P24941); assay: Inhibition of CDK2/cyclin A using [gamma33P]ATP after 30 mins by scintillation counting; type: protein-complex assay; in short: as §2
[27] = biological target: Dual specificity protein kinase CLK3 (Homo sapiens, UniProt P49761); assay: Binding affinity to CLK3
HT-22 [28] = assay: Neuroprotective activity against glutamate-induced toxicity in mouse HT22 cells after 24 hrs by MTS assay; type: functional, cell-based
HT-22 [29] = assay: Inhibition of GSK3 in mouse HT22 cells at 10 uM after 4 hrs; type: cell-based
HT-22 [30] = assay: Inhibition of GSK3-mediated […] phosphorylation in mouse HT22 cells at 10 uM after 24 hrs by Western blot analysis in presence of MG132; type: cell-based
[31] = biological target: Dual specificity tyrosine-phosphorylation-regulated kinase 1A (Mus musculus) (UniProt Q61214); assay: Inhibition of DYRK1A in mouse HT22 cells at 10 uM after 4 hrs; type: cell-based; conditions: HT-22

Dual specificity protein kinase CLK3 (Mus musculus), sequence (O35492 whole entry): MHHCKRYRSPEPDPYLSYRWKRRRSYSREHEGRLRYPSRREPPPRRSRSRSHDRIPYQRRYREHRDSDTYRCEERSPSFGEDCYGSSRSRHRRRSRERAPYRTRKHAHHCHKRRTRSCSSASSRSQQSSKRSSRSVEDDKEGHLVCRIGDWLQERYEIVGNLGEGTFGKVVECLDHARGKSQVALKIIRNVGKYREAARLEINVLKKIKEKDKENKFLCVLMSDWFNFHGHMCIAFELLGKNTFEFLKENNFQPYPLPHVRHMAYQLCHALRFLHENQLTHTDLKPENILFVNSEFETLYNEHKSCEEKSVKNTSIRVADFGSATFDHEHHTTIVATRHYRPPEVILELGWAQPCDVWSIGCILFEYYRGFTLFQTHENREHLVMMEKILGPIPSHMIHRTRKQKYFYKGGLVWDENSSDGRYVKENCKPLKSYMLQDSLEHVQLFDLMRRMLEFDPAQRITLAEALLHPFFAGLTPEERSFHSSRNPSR
Dual specificity protein kinase CLK1 (Mus musculus), sequence (P22518 whole entry, looked up): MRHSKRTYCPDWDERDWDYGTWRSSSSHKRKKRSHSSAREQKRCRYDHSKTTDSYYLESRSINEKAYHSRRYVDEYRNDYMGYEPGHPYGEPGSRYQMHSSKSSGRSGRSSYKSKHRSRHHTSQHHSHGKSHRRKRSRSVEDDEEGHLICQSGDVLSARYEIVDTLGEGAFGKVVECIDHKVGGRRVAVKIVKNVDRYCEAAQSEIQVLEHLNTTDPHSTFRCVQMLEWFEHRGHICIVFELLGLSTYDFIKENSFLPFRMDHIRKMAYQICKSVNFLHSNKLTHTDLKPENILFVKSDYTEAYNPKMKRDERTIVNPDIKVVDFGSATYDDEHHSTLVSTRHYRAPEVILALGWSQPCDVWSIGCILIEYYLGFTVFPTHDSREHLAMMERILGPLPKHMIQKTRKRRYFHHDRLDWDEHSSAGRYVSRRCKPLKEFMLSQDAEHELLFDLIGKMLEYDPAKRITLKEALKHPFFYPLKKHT
Glycogen synthase kinase-3 beta, sequence (P49841 whole entry): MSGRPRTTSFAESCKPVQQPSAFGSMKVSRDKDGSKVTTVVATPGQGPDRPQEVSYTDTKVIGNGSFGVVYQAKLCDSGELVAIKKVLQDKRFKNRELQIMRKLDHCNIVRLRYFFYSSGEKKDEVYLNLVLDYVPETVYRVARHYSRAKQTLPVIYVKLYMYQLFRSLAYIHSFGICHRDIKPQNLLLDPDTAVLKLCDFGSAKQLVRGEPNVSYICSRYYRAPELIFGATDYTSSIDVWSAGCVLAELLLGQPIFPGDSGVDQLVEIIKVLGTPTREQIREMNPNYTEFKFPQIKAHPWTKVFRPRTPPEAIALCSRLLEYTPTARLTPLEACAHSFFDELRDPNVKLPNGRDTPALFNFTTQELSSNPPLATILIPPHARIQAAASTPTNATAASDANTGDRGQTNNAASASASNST
Dual specificity protein kinase CLK4 (Homo sapiens, UniProt Q9HAZ1), sequence (Q9HAZ1 whole entry, looked up): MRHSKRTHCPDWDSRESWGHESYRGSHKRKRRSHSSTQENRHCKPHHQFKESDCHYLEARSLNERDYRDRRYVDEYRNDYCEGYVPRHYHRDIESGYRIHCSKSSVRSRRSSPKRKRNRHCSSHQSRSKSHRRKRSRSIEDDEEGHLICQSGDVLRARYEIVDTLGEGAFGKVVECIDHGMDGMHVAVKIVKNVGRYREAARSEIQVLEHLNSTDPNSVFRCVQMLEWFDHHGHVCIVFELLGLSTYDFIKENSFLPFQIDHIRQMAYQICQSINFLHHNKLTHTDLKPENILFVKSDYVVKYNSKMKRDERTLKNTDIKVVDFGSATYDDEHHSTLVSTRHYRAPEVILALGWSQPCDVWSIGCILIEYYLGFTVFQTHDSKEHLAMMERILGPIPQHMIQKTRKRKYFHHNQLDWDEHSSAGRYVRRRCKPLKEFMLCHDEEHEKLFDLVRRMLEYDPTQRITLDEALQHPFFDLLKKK
Dual specificity tyrosine-phosphorylation-regulated kinase 3, sequence (O43781 whole entry): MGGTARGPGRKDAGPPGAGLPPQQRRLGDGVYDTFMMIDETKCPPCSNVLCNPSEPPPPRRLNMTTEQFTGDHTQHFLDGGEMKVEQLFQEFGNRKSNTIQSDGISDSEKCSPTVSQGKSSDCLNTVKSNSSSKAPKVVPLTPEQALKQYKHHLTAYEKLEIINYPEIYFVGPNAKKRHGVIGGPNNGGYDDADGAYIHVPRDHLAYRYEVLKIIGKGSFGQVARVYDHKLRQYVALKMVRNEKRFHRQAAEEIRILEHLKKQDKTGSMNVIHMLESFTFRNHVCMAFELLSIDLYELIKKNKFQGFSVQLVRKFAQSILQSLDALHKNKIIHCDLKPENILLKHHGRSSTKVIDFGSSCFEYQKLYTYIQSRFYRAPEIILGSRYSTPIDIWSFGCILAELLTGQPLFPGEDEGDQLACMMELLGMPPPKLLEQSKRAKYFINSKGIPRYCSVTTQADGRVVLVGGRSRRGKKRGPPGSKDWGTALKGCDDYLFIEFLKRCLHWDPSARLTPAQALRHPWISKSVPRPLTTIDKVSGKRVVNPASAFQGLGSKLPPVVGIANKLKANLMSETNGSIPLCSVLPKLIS
Cyclin-dependent kinase 7/ cyclin H, sequence (P51946 whole entry): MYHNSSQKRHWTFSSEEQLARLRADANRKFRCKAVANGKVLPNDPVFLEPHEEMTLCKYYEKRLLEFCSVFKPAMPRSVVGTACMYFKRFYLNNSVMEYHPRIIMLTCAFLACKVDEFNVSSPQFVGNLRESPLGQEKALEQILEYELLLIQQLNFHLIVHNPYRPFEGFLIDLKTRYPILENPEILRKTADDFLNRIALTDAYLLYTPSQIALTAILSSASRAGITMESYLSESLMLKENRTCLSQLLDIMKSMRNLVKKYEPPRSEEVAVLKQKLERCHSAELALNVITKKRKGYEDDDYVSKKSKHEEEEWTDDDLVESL
Cyclin-dependent kinase 7/ cyclin H, sequence (P50613 whole entry): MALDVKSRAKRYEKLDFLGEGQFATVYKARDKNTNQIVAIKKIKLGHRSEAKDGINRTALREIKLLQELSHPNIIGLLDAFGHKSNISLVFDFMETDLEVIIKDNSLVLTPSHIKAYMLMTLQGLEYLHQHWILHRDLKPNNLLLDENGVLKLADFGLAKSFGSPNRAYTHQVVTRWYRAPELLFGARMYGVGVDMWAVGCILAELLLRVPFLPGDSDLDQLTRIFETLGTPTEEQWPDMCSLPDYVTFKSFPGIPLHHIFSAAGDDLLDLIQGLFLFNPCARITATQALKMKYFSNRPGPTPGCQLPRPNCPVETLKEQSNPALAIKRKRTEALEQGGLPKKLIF
Glycogen synthase kinase-3 alpha, sequence (P49840 whole entry): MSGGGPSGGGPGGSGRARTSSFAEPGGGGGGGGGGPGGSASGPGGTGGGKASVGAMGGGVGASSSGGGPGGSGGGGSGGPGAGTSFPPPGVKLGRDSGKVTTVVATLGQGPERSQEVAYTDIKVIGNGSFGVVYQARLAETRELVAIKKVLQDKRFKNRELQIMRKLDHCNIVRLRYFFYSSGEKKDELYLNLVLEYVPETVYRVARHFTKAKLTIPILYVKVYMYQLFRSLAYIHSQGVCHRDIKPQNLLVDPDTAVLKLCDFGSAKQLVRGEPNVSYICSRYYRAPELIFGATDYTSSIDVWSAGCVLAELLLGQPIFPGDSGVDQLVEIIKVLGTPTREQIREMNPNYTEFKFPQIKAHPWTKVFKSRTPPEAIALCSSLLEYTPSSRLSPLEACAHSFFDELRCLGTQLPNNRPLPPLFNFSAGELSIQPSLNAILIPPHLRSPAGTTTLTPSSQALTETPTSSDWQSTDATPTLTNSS
Dual specificity protein kinase CLK2, sequence (O35491 whole entry, the tested form may be a part): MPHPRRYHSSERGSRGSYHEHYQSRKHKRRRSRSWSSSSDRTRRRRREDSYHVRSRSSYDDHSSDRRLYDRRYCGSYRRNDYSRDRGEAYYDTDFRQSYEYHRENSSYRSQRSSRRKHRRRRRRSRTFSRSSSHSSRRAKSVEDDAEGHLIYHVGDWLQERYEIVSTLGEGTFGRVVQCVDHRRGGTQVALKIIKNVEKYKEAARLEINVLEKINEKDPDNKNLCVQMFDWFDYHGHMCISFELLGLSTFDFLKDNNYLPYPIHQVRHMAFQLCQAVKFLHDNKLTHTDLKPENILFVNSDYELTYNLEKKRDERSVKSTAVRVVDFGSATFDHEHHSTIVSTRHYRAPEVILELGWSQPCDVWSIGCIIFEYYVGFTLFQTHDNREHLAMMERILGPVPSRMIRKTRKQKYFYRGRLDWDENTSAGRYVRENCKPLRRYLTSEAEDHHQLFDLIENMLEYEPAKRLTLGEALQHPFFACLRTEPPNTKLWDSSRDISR
Serine/threonine-protein kinase pim-1, sequence (P11309 whole entry): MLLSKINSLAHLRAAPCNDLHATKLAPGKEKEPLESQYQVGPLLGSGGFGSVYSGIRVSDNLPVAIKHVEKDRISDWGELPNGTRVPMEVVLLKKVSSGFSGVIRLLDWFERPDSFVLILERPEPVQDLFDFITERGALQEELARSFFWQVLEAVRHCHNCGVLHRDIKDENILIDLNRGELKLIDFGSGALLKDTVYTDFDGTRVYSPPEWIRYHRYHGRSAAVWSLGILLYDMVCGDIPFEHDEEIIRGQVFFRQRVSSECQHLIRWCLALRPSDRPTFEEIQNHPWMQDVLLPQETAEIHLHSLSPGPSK
Dual specificity protein kinase CLK4 (Mus musculus, UniProt O35493), sequence (O35493 whole entry): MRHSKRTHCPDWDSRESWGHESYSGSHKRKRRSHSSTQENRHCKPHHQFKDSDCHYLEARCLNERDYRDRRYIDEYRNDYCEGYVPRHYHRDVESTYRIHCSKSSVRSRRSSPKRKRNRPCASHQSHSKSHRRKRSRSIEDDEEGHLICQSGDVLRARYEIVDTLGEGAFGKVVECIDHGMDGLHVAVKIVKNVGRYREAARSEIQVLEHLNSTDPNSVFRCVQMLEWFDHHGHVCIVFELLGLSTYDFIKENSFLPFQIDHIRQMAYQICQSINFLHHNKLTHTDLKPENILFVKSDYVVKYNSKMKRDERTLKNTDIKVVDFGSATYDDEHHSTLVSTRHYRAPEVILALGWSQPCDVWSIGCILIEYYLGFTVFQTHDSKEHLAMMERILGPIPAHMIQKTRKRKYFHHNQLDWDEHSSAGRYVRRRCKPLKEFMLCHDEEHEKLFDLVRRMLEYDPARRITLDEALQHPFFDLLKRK

SMILES: COc1ccc2c3c1O[C@H]1C[C@@H](O)C=C[C@@]31CCN(C)C2
- inhibition [1]: inactive
- inhibition [2]: inactive
- inhibition [3]: inactive
- inhibition [4]: inactive

SMILES: CN1C(=O)/C(=C/c2ccc3c(c2)OCO3)N=C1N [LEUCETTAMINE B]
- IC50 [5]: 900 nM
- IC50 [6]: > 10000 nM
- IC50 [7]: 1800 nM
- IC50 [8]: 2900 nM
- Activity [9]: Active
- IC50 [10]: 150 nM
- IC50 [11]: 7700 nM
- IC50 [12]: > 10000 nM
- IC50 (CDK9/cyclin T1): > 10000 nM
- IC50 [13]: 2000 nM
- Activity [14]: Active
- IC50 [15]: > 10000 nM
- IC50 [16]: > 10000 nM
- IC50 [17]: > 10000 nM
- IC50 [18]: 1400 nM
- inhibition [19]: inactive
- IC50 [20]: 2100 nM
- IC50 [21]: 920 nM
- inhibition (Plasmodium falciparum): inactive
- IC50 [22]: > 10000 nM
- inhibition (Leishmania major): inactive
- IC50 [23]: > 10000 nM
- Activity [24]: Active
- IC50 [25]: 66 nM
- IC50 [26]: > 10000 nM
- Activity [27]: Active

SMILES: CC12CC3CC(C)(C1)CC(N)(C3)C2
- inhibition [1]: inactive
- inhibition [2]: inactive
- inhibition [3]: inactive
- inhibition [4]: inactive

SMILES: Nc1ccc(C(=O)Nc2cccc(-c3nc(N4CCOCC4)c4oc5ncccc5c4n3)c2)cn1
- Activity (HT-22 [28]): inactive

SMILES: O=C1Cc2c([nH]c3ccc([N+](=O)[O-])cc23)-c2ccccc2N1
- inhibition (HT-22 [29]): Active
- Activity (HT-22 [28]): Active
- inhibition (HT-22 [30]): Active
- inhibition [31]: inactive

SMILES: COc1cc2c(cc1OC)C(=O)C(CC1CCN(Cc3ccccc3)CC1)C2 (stereo not drawn)
- inhibition [1]: inactive
- inhibition [2]: inactive
- inhibition [3]: inactive
- inhibition [4]: inactive
